According to ChEMBL document CHEMBL2150998, “Antibiotic and antimalarial quinones from fungus-growing ant-associated Pseudonocardia sp” (J Nat Prod, 2012):
≈ marks a conversion by molar mass, not a printed value.

How the values were obtained:
Saccharomyces cerevisiae = test: Antifungal activity against Saccharomyces cerevisiae after 24 hrs; assay type: functional
Procedure, shortened: (§1)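 Overnight cultures at 30 °C in LB (E. coli, B. subtilis) or YPD (C. albicans, S. cerevisiae) were diluted to OD600 0.01. Compounds came from 5 mg/mL DMSO stocks, 2-fold serially diluted, at final 50 to 0.1 μg/mL. Growth ran 24 h at 30 °C with OD600 read-out. MIC was the lowest concentration giving <5% of maximum OD600. Assays were run in duplicate, with dynemicin A as positive control.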

HepG2 = test: Cytotoxicity against human HepG2 cells after 2 days by CellTiter-Glo assay; assay type: cell-based; settings: HepG2, 48 h
Procedure, shortened: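 HepG2 hepatoma cells were kept in DMEM with 10% FBS and 1% antibiotic–antimycotic (37 °C, 5% CO2). 15 000 cells/well were exposed in triplicate to compounds at 0–50 μg/mL with 1% DMSO final, 2 days at 37 °C. Viability was read by CellTiter-Glo luminescence. IC50 came from a standard inhibition dose–response fit, mean of two independent experiments.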

Candida albicans = test: Antifungal activity against Candida albicans after 24 hrs; assay type: functional; procedure, shortened: as §1
Plasmodium berghei = test: Antiplasmodial activity against luciferase-expressing sporozoite of Plasmodium berghei ANKA infected in human HepG2 cells assessed as reduction of parasite load after 2 days; assay type: functional, organism-based; settings: HepG2, 48 h
Procedure, shortened: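 HepG2 cells (15 000/well, 384-well) were infected with 4000 luciferase-expressing P. berghei ANKA sporozoites, taken from infected Anopheles stephensi, with compounds in triplicate. Final DMSO was 1%, compounds 0–50 μg/mL, 2 days at 37 °C. Parasite load was read by Bright-Glo luminescence. IC50 came from a standard inhibition dose–response fit, mean of two independent experiments. Atovaquone was the positive control.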

Escherichia coli = test: Antibacterial activity against Escherichia coli K12 after 24 hrs; assay type: functional; settings: K-12, 24 h; procedure, shortened: as §1
Bacillus subtilis = test: Antibacterial activity against Bacillus subtilis 3610 after 24 hrs; assay type: functional; settings: subsp. subtilis str. NCIB 3610, 24 h; procedure, shortened: as §1

## COc1cccc2c1C(=O)c1ccc3c(c1C2=O)C(=O)C[C@](C)(O)C3
Saccharomyces cerevisiae
  MIC: > 50 µg/mL
HepG2
  IC50: > 100 µM
Candida albicans
  MIC: > 50 µg/mL
Plasmodium berghei
  IC50: 18.5 µM
Escherichia coli
  MIC: > 50 µg/mL
Bacillus subtilis
  MIC: 25 µg/mL (≈ 74.3 µM)

## COc1cccc2c1C(=O)c1ccc3cc(C)cc(O)c3c1C2=O
Saccharomyces cerevisiae
  MIC: > 50 µg/mL
HepG2
  IC50: 36.1 µM
Candida albicans
  MIC: > 50 µg/mL
Plasmodium berghei
  IC50: 3 µM
Escherichia coli
  MIC: > 50 µg/mL
Bacillus subtilis
  MIC: 3.13 µg/mL (≈ 9.83 µM)

## COc1cccc2c1C(=O)c1ccc3cc(C)cc(O[C@@H]4O[C@H](C(=O)O)[C@@H](O)[C@H](O)[C@H]4O)c3c1C2O (relative stereo)
Saccharomyces cerevisiae
  MIC: > 50 µg/mL
HepG2
  IC50: > 100 µM
Candida albicans
  MIC: > 50 µg/mL
Plasmodium berghei
  IC50: 38 µM
Escherichia coli
  MIC: > 50 µg/mL
Bacillus subtilis
  MIC: > 50 µg/mL

## COC1=C(C(=O)O)[C@H](C)[C@@]23O[C@]24c2cc(O)c5c(c2N[C@H]3C#C/C=C\C#C[C@H]14)C(=O)c1c(O)ccc(O)c1C5=O [DYNEMICIN A]
Saccharomyces cerevisiae
  MIC: 0.156 µg/mL (≈ 0.29 µM)
Candida albicans
  MIC: 0.156 µg/mL (≈ 0.29 µM)
Escherichia coli
  MIC: 0.313 µg/mL (≈ 0.582 µM)
Bacillus subtilis
  MIC: 0.00016 µg/mL (≈ 0.000298 µM)

## COc1cccc2c1C(=O)c1ccc3cc(C)cc(O[C@@H]4O[C@H](C(=O)O)[C@@H](O)[C@H](O)[C@H]4O)c3c1C2=O [PSEUDONOCARDONE B]
Saccharomyces cerevisiae
  MIC: > 50 µg/mL
HepG2
  IC50: > 100 µM
Candida albicans
  MIC: > 50 µg/mL
Plasmodium berghei
  IC50: 50 µM
Escherichia coli
  MIC: > 50 µg/mL
Bacillus subtilis
  MIC: > 50 µg/mL

## COc1cccc2c1C(=O)c1ccc3cc(C)c(O[C@@H]4O[C@H](C(=O)O)[C@@H](O)[C@H](O)[C@H]4O)c(O)c3c1C2=O [PSEUDONOCARDONE C]
Saccharomyces cerevisiae
  MIC: > 50 µg/mL
HepG2
  IC50: > 100 µM
Candida albicans
  MIC: > 50 µg/mL
Plasmodium berghei
  IC50: > 100 µM
Escherichia coli
  MIC: > 50 µg/mL
Bacillus subtilis
  MIC: > 50 µg/mL
